Measured values as given in paper PMC4339548 (Clinica chimica acta; international journal of clinical …, 2015).
Where two headings read alike, the source gives them in different places.

Columns and labels:
[1] = Urinary excretion of oral sugar probes; type: in vivo, human; settings: for Percent urinary excretion of oral sugar probe: healthy subjects, oral cocktail, mean ± SD/SE; for % Total (of 24 h urinary excretion) corrected for CrCl / % Total (cum) corrected for CrCl: normalized for CrCl; for % Total (of 24 h urinary excretion) / % Total (cumulative): not normalized; for Percent urinary excretion of oral sugar probe corrected for CrCl: percent excretion divided by creatinine clearance; for Percent urinary excretion of oral sugar probe corrected for CrCl / Lactulose/Mannitol Ratio / Sucralose/Lactulose Ratio: mean ± SE; for % Total (cum) corrected for CrCl / % Total (cumulative): cumulative first 12 h; for Range of tertile means of 24 h percent excretion of oral dose: data divided into 3 tertile groups, lowest to highest excretion
[2] = type: in vivo, human; settings: 24 h
Method in brief: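 Age- and BMI-matched controls and patients fasted overnight and emptied their bladders. At 6 AM they took 2 g mannitol, 7.5 g lactulose and 40 g sucrose in 8 oz water, plus 1 g sucralose in 2 capsules. Fasting continued 2 h, with no "diet" foods or drinks from 48 h before through the test. Urine was pooled over 24 h and sugars were measured as alditol acetates by GC (DB-225MS). Results were expressed as % of oral dose and as the sucralose/lactulose ratio.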

[3] = ref [18], cited from earlier work
[4] = 12-24 hour, listed as lactulose
[5] = 12-24 hour, listed as sucralose

SMILES | Percent urinary excretion of oral sugar probe ([1]; 0-5 hour urine collection) [%] | % Total (of 24 h urinary excretion) corrected for CrCl ([1]; 0-5 hour) [%] | % Total (of 24 h urinary excretion) ([1]; 0-5 hour) [%] | Percent urinary excretion of oral sugar probe corrected for CrCl ([1]; 0-5 hour) | Percent urinary excretion of oral sugar probe ([1]; 0-24 hour urine collection) [%] | % Total (of 24 h urinary excretion) corrected for CrCl ([1]; 0-24 hour) [%] | % Total (of 24 h urinary excretion) ([1]; 0-24 hour) [%] | Percent urinary excretion of oral sugar probe corrected for CrCl ([1]; 0-24 hour) | Percent urinary excretion of oral sugar probe ([1]; 5-12 hour urine collection) [%] | % Total (of 24 h urinary excretion) corrected for CrCl ([1]; 5-12 hour) [%] | % Total (of 24 h urinary excretion) ([1]; 5-12 hour) [%] | Percent urinary excretion of oral sugar probe corrected for CrCl ([1]; 5-12 hour) | Percent urinary excretion of oral sugar probe ([1]; 12-24 hour urine collection) [%] | % Total (of 24 h urinary excretion) corrected for CrCl ([1]; 12-24 hour) [%] | % Total (of 24 h urinary excretion) ([1]; 12-24 hour) [%] | Percent urinary excretion of oral sugar probe corrected for CrCl ([1]; 12-24 hour) | % Total (cum) corrected for CrCl [1] [%] | % Total (cumulative) [1] [%] | Range of tertile means of 24 h percent excretion of oral dose [1] | also measured
OC[C@@H](O)[C@@H](O)[C@H](O)[C@H](O)CO [Mannitol, D-mannitol] | 15.6 ± 0.8 | 52.9 | 61.5 | 0.18 ± 0.01 | 28.9 ± 1.3 | 99 | 100 | 0.34 ± 0.029 | 6.03 ± 0.96 | 22.6 | 20 | 0.077 ± 0.01 | 6.4 ± 1.3 | 23.5 | 18.5 | 0.08 ± 0.016 | 75.5 | 81.5 | – | % Total (of 24 h urinary excretion) corrected for CrCl ([1]; 0-5 hour, listed as mannitol): 52.9%; % Total (of 24 h urinary excretion) ([1]; 0-5 hour, listed as mannitol): 61.5%; % Total (of 24 h urinary excretion) corrected for CrCl ([1]; 12-24 hour, listed as mannitol): 23.5%; % Total (of 24 h urinary excretion) ([1]; 12-24 hour, listed as mannitol): 18.5%
OC[C@H]1O[C@@](CO)(O[C@H]2O[C@H](CO)[C@@H](O)[C@H](O)[C@H]2O)[C@@H](O)[C@@H]1O [Sucrose, α-D-glucopyranosyl-β-D-fructofuranoside] | 0.5 ± 0.15 | 26.9 | 29.6 | 0.006 ± 0.0007 | 1.82 ± 0.17 | 94.6 | 100 | 0.0223 ± 0.002 | – | 26.9 | 27.4 | 0.006 ± 0.001 | 0.8 ± 0.7 | 40.8 | 43 | 0.009 ± 0.0009 | 53.8 | 57 | 0.3%-0.6% | –
OC[C@H]1O[C@@H](O[C@@H]2[C@@H](CO)O[C@](O)(CO)[C@H]2O)[C@H](O)[C@@H](O)[C@H]1O [Lactulose, 4-o-β-D-galactopyranosyl-D-fructofuranose] | 0.95 ± 0.6 | 30 | 29.3 | 0.012 ± 0.001 | 3.11 ± 0.2 | 100 | 100 | 0.04 ± 0.002 | 1.1 ± 0.19 | 32.4 | 26.8 | 0.012 ± 0.002 | 1.4 ± 0.1 | 40 | 43.9 | 0.016 ± 0.001 | 60 | 56.1 | 0.5%-1.7% | Lactulose/Mannitol Ratio ([1]; 0-5 hour urine): 0.065 ± 0.05; Lactulose/Mannitol Ratio ([1]; 0-5 hour urine, listed as lactulose): .065; % Total (of 24 h urinary excretion) ([1]; 0-5 hour, listed as lactulose): 29.3%; Lactulose/Mannitol Ratio ([1]; 0-24 hour urine): 0.124 ± 0.010; Lactulose/Mannitol Ratio ([1]; 0-24 hour urine, listed as lactulose): 0.124; Lactulose/Mannitol Ratio ([1]; 5-12 hour urine): 0.25 ± 0.03; Lactulose/Mannitol Ratio ([1]; 5-12 hour urine, listed as lactulose): 0.25; Lactulose/Mannitol Ratio ([1]; 12-24 hour urine): 0.534 ± 0.11; Lactulose/Mannitol Ratio ([1]; 12-24 hour urine, listed as lactulose): 0.534; % Total (of 24 h urinary excretion) corrected for CrCl [1, 4]: 40%; % Total (of 24 h urinary excretion) [1, 4]: 43.9%; Variation of lactulose/mannitol (L/M) ratio over 24 h ([1]; across collection segments, peak in second 12 hours): more than 8 fold
OC[C@H]1O[C@H](O[C@]2(CCl)O[C@H](CCl)[C@@H](O)[C@@H]2O)[C@H](O)[C@@H](O)[C@H]1Cl [Sucralose, 1,6-dichloro-1,6-dideoxy-β-D-fructofuranosyl-4-chloro-4-deoxy-α-D-glucopyranoside] | 0.5 ± 0.8 | 33.3 | 35.9 | 0.005 ± 0.001 | 1.23 ± 0.14 | 99.5 | 100 | 0.015 ± 0.002 | 0.51 ± 0.13 | 38 | 29.7 | 0.0057 ± 0.001 | 0.3 ± 0.04 | 28.2 | 34.4 | 0.004 ± 0.0006 | 71.3 | 65.6 | 0.4%-2.4% | Sucralose/Lactulose Ratio ([1]; 0-5 hour urine): 0.53 ± 0.10; Sucralose/Lactulose Ratio ([1]; 0-5 hour urine, listed as sucralose): 0.53; % Total (of 24 h urinary excretion) corrected for CrCl ([1]; 0-5 hour, listed as sucralose): 33.3%; % Total (of 24 h urinary excretion) ([1]; 0-5 hour, listed as sucralose): 35.9%; Sucralose/Lactulose Ratio ([1]; 0-24 hour urine): 0.49 ± 0.08; Sucralose/Lactulose Ratio ([1]; 0-24 hour urine, listed as sucralose): 0.49; Sucralose/Lactulose Ratio ([1]; 5-12 hour urine): 0.54 ± 0.13; Sucralose/Lactulose Ratio ([1]; 5-12 hour urine, listed as sucralose): 0.54; Sucralose/Lactulose Ratio ([1]; 12-24 hour urine): 0.36 ± 0.06; Sucralose/Lactulose Ratio ([1]; 12-24 hour urine, listed as sucralose): 0.36; % Total (of 24 h urinary excretion) corrected for CrCl [1, 5]: 28.2%; % Total (of 24 h urinary excretion) [1, 5]: 34.4%; mean urinary excretion sucralose/lactulose ratio ([2]; Parkinson's disease patients (N=9), p ≤ 0.001 vs controls): 0.48 ± 0.1; mean urinary excretion sucralose/lactulose ratio ([2]; healthy controls (N=10)): 0.21± 0.1; 24 h mean urinary excretion sucralose value ([3]; Parkinson's disease patients (N=9), p ≤ 0.015 vs controls): 1.12 ± 0.1; 24 h mean urinary excretion sucralose value ([3]; healthy controls (N=10), BMI/age-matched): 0.58 ± 0.1
